Measured values taken from PMC4160279 (Journal of the American Chemical Society, 2014).
Values joined by “and” are separate entries in the source; they are usually repeats but may differ in a detail not shown here. Equal entries are not always repeated.

What was measured:
NoV VA387 P dimer [1] = conditions: reported values; cited from earlier work
P dimer VA115 = target: T1, P dimer VA115 (Human calicivirus NLV/VA98115/1998, UniProt Q91H12); test: Direct ESI-MS assay; assay type: binding; conditions: n = 3
T1 sequence (Q91H12 227-545): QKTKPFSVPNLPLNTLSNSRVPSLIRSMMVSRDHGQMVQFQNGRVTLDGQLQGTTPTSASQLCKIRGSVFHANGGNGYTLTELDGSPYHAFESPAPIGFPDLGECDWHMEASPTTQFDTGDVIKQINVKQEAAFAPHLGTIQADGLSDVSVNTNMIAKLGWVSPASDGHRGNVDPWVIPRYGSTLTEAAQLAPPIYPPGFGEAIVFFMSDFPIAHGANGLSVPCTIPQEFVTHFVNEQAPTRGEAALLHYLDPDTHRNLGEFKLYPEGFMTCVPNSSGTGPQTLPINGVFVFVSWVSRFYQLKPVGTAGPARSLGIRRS
How it was run: (§1)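 Recombinant P dimer (P domain residues 222–539, made in E. coli via a GST fusion system) was titrated with at least four initial oligosaccharide concentrations, in triplicate. Example mix: 12 μM dimer, 80 μM ligand, 4 μM reference protein. Bound/free abundance ratios were taken as solution ratios after nonspecific-binding correction. Ka,int was fitted assuming two independent, equivalent sites.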

P dimer VA387 = P dimer VA387 (Human calicivirus NLV/VA98387/1998, UniProt Q913Z3); test: Direct ESI-MS assay; assay type: binding; conditions: n = 3
How it was run: as §1

NoV VA387 P dimer [2] = test: Direct ESI-MS assay, NoV VA387 P dimer; set-up: species or system human NoV VA387 (GII.4); conditions: intrinsic (per binding site) association constant; aqueous ammonium acetate (200 mM), pH 7, 25 °C
How it was run: (§2)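 Recombinant P dimer, buffer-exchanged into ammonium acetate and quantified by UV, was mixed (e.g., 12 μM) with ganglioside oligosaccharide (e.g., 80 μM) and reference protein (4 μM). Nanoelectrospray in negative ion mode used capillary −0.8 kV, cone 60 V and source 60 °C. Runs covered ≥4 initial ligand concentrations in triplicate. Ka,int came from bound/free abundance ratios, corrected for nonspecific binding, with two equivalent sites.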

NoV VA387 P particle [3] = test: CaR-ESI-MS screening assay; assay type: binding, human NoV VA387 (GII.4); conditions: P particle (3 μM) and 10 μM of GD1a or GD1b
NoV VA115 P dimer = test: Direct ESI-MS assay, NoV VA115 P dimer; set-up: species or system human NoV VA115 (GI.3); conditions: intrinsic (per binding site) association constant; aqueous ammonium acetate (200 mM), pH 7, 25 °C
How it was run: as §2

NoV VA387 P particle [4] = test: Proxy protein ESI-MS method, VA387 P particle; assay type: binding, human NoV VA387 (GII.4); conditions: aqueous ammonium acetate (160 mM), pH 7, 25 °C; Gal-3C as proxy protein
How it was run: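 Gal-3C proxy (3.0 μM), ubiquitin reference (1.0 μM) and GM3 trisaccharide (40 μM) were mixed with VA387 P particle at 0–7.2 μM (0–172.8 μM monomer); the 24-mer came from E. coli. Positive-mode nanoESI. GM3-bound/free proxy ratio was measured after nonspecific-binding correction. Ka,int per site was derived from the ratio change using the known proxy association constant and binding-site concentration.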

NoV VA387 VLP = test: Proxy protein ESI-MS method, VA387 VLP; assay type: binding, human NoV VA387 (GII.4); conditions: aqueous ammonium acetate (160 mM), pH 7, 25 °C; Gal-3C as proxy protein
How it was run: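 VLPs were expressed from VA387 VP1 in Sf9 cells by recombinant baculovirus and purified on a sucrose gradient, then tested at 0–570 nM (0–102.6 μM monomer). Each mix held Gal-3C proxy (3.0 μM), ubiquitin reference (1.0 μM) and GM3 trisaccharide (40 μM). Positive-mode nanoESI. Ka,int per site came from the corrected proxy bound/free ratio versus VLP concentration, using the known proxy affinity.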

[5] = target: recombinant fragment of the C-terminus of human galectin-3 (Gal-3C) (Homo sapiens, UniProt P17931); test: ESI-MS binding of ligand to proxy protein Gal-3C; conditions: association constant of proxy protein for the ligand
Chain of recombinant fragment of the C-terminus of human galectin-3 (Gal-3C) (P17931 118-248 limits assumed): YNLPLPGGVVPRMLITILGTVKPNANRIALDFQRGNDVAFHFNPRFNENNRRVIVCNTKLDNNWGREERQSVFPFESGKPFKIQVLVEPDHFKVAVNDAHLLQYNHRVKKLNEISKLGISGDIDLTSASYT

Chain of P dimer VA387 (Q913Z3 222-539): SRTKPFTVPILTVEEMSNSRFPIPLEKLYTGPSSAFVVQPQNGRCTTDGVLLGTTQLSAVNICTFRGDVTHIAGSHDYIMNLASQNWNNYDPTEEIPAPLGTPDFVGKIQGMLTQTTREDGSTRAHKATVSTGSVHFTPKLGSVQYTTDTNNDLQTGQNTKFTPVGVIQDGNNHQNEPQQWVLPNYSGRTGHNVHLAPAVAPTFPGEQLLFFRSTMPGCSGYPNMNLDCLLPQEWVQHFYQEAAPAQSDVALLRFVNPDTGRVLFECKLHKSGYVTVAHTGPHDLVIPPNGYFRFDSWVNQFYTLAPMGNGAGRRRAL

SMILES	Kd (P dimer VA115) [mM]	Kd (P dimer VA387) [mM]	also measured
CC(=O)N[C@H]1C(O)O[C@H](CO)[C@H](O)[C@@H]1O[C@@H]1O[C@H](CO)[C@H](O)[C@H](O[C@H]2O[C@H](CO)[C@H](O)[C@H](O)[C@H]2O)[C@H]1O[C@@H]1O[C@@H](C)[C@@H](O)[C@@H](O)[C@@H]1O (some centres unmarked) [B3, B type 3 tetrasaccharide]			intrinsic affinity (Ka,int) of HBGA ligands (NoV VA387 P dimer [1]): 1500 ± 150 M^–1
CC(=O)N[C@H]1[C@H](O[C@@H]2[C@H](O[C@]3(C(=O)O)C[C@H](O)[C@@H](NC(C)=O)[C@H]([C@H](O)[C@H](O)CO)O3)[C@@H](O)[C@H](O[C@H]3[C@H](O)[C@@H](O)C(O)O[C@@H]3CO)O[C@@H]2CO)O[C@H](CO)[C@H](O)[C@@H]1O[C@@H]1O[C@H](CO)[C@H](O)[C@H](O[C@]2(C(=O)O)C[C@H](O)[C@@H](NC(C)=O)[C@H]([C@H](O)[C@H](O)CO)O2)[C@H]1O (some centres unmarked) [GD1a, GD1a ganglioside oligosaccharide (Neu5Aca2-3Galb1-3GalNAcb1-4(Neu5Aca2-3)Galb1-4Glc)]	3.12	> 10	
CC(=O)N[C@H]1[C@H](O[C@@H]2[C@H](O[C@]3(C(=O)O)C[C@H](O)[C@@H](NC(C)=O)[C@H]([C@H](O)[C@H](O)CO)O3)[C@@H](O)[C@H](O[C@H]3[C@H](O)[C@@H](O)C(O)O[C@@H]3CO)O[C@@H]2CO)O[C@H](CO)[C@H](O)[C@@H]1O[C@@H]1O[C@H](CO)[C@H](O)[C@H](O[C@]2(C(=O)O)C[C@H](O)[C@@H](NC(C)=O)[C@H]([C@H](O)[C@H](O)CO)O2)[C@H]1O (some centres unmarked) [GD1a]			Ka,int P dimer VA387 (NoV VA387 P dimer [2]): <100 M^–1; binding to P particle, ligand tested alone (NoV VA387 P particle [3]): binds; Ka,int P dimer VA115 (NoV VA115 P dimer): 320 ± 90 M^–1
CC(=O)N[C@H]1[C@H](O[C@@H]2[C@H](O[C@]3(C(=O)O)C[C@H](O)[C@@H](NC(C)=O)[C@H]([C@H](O)[C@@H](CO)O[C@]4(C(=O)O)C[C@H](O)[C@@H](NC(C)=O)[C@H]([C@H](O)[C@H](O)CO)O4)O3)[C@@H](O)[C@H](O[C@H]3[C@H](O)[C@@H](O)C(O)O[C@@H]3CO)O[C@@H]2CO)O[C@H](CO)[C@H](O)[C@@H]1O (some centres unmarked) [GD2, GD2 ganglioside oligosaccharide (GalNAcb1-4(Neu5Aca2-8Neu5Aca2-3)Galb1-4Glc)]	1.43	6.67	
CC(=O)N[C@H]1[C@H]([C@H](O)[C@H](O)CO)O[C@@](O[C@H](CO)[C@@H](O)[C@@H]2O[C@@](O[C@H]3[C@@H](O)[C@@H](CO)O[C@@H](O[C@H]4[C@H](O)[C@@H](O)C(O)O[C@@H]4CO)[C@@H]3O)(C(=O)O)C[C@H](O)[C@H]2NC(C)=O)(C(=O)O)C[C@@H]1O (some centres unmarked) [GD3, GD3 ganglioside oligosaccharide (Neu5Aca2-8Neu5Aca2-3Galb1-4Glc)]	2.38	2.94	
CC(=O)N[C@H]1[C@H](O[C@@H]2[C@H](O[C@]3(C(=O)O)C[C@H](O)[C@@H](NC(C)=O)[C@H]([C@H](O)[C@H](O)CO)O3)[C@@H](O)[C@H](O[C@H]3[C@H](O)[C@@H](O)C(O)O[C@@H]3CO)O[C@@H]2CO)O[C@H](CO)[C@H](O)[C@@H]1O[C@@H]1O[C@H](CO)[C@H](O)[C@H](O)[C@H]1O (some centres unmarked) [GM1a, GM1a ganglioside oligosaccharide (Galb1-3GalNAcb1-4(Neu5Aca2-3)Galb1-4Glc)]	2.5	2.86	
CC(=O)N[C@H]1[C@H](O[C@@H]2[C@H](O)[C@@H](O)[C@H](O[C@H]3[C@H](O)[C@@H](O)C(O)O[C@@H]3CO)O[C@@H]2CO)O[C@H](CO)[C@H](O)[C@@H]1O[C@@H]1O[C@H](CO)[C@H](O)[C@H](O[C@]2(C(=O)O)C[C@H](O)[C@@H](NC(C)=O)[C@H]([C@H](O)[C@H](O)CO)O2)[C@H]1O (some centres unmarked) [GM1b, GM1b ganglioside oligosaccharide (Neu5Aca2-3Galb1-3GalNAcb1-4Galb1-4Glc)]	2.08	5.56	
CC(=O)N[C@H]1[C@H](O[C@@H]2[C@H](O[C@]3(C(=O)O)C[C@H](O)[C@@H](NC(C)=O)[C@H]([C@H](O)[C@H](O)CO)O3)[C@@H](O)[C@H](O[C@H]3[C@H](O)[C@@H](O)C(O)O[C@@H]3CO)O[C@@H]2CO)O[C@H](CO)[C@H](O)[C@@H]1O (some centres unmarked) [GM2, GM2 ganglioside oligosaccharide (GalNAcb1-4(Neu5Aca2-3)Galb1-4Glc)]	1.43	2.78	
CC(=O)N[C@H]1[C@H]([C@H](O)[C@H](O)CO)O[C@@](O[C@H]2[C@@H](O)[C@@H](CO)O[C@@H](O[C@H]3[C@H](O)[C@@H](O)C(O)O[C@@H]3CO)[C@@H]2O)(C(=O)O)C[C@@H]1O (some centres unmarked) [GM3, GM3 ganglioside oligosaccharide (GM3 trisaccharide, Neu5Aca2-3Galb1-4Glc)]	0.769	0.667	
CC(=O)N[C@H]1[C@H]([C@H](O)[C@H](O)CO)O[C@@](O[C@H]2[C@@H](O)[C@@H](CO)O[C@@H](O[C@H]3[C@H](O)[C@@H](O)C(O)O[C@@H]3CO)[C@@H]2O)(C(=O)O)C[C@@H]1O (some centres unmarked) [GM3]			Ka,int P dimer VA387 (NoV VA387 P dimer [2]): 1500 M^–1 and 1500 ± 150 M^–1; affinity (Ka,int) for VA387 P particle (NoV VA387 P particle [4]): 2600 ± 200 M^–1; affinity (Ka,int) for VA387 VLP (NoV VA387 VLP): 5500 ± 600 M^–1; affinity for Gal-3C [5]: (1.20 ± 0.02) × 10^4 M^–1; Ka,int P dimer VA115 (NoV VA115 P dimer): 1300 ± 130 M^–1
CC(=O)N[C@H]1[C@H](O[C@@H]2[C@H](O[C@]3(C(=O)O)C[C@H](O)[C@@H](NC(C)=O)[C@H]([C@H](O)[C@@H](CO)O[C@]4(C(=O)O)C[C@H](O)[C@@H](NC(C)=O)[C@H]([C@H](O)[C@@H](CO)O[C@]5(C(=O)O)C[C@H](O)[C@@H](NC(C)=O)[C@H]([C@H](O)[C@H](O)CO)O5)O4)O3)[C@@H](O)[C@H](O[C@H]3[C@H](O)[C@@H](O)C(O)O[C@@H]3CO)O[C@@H]2CO)O[C@H](CO)[C@H](O)[C@@H]1O[C@@H]1O[C@H](CO)[C@H](O)[C@H](O)[C@H]1O (some centres unmarked) [GT1c, GT1c ganglioside oligosaccharide (Galb1-3GalNAcb1-4(Neu5Aca2-8Neu5Aca2-8Neu5Aca2-3)Galb1-4Glc)]			Ka,int (P dimer VA115): 260 ± 110 M⁻¹; Ka,int (P dimer VA387): <100 M⁻¹
CC(=O)NC1C(OC2C(CO)OC(OC3C(CO)OC(O)C(O)C3O)C(O)C2OC2(C(=O)O)CC(O)C(NC(C)=O)C(C(O)C(CO)OC3(C(=O)O)CC(O)C(NC(C)=O)C(C(O)C(CO)OC4(C(=O)O)CC(O)C(NC(C)=O)C(C(O)C(O)CO)O4)O3)O2)OC(CO)C(O)C1O (centres unmarked) [GT2, GT2 ganglioside oligosaccharide (GalNAcb1-4(Neu5Aca2-8Neu5Aca2-8Neu5Aca2-3)Galb1-4Glc)]	4.35	> 10	
CC(=O)NC1C(O)CC(OC2C(O)C(OC3C(CO)OC(O)C(O)C3O)OC(CO)C2OC2OC(CO)C(O)C(OC3OC(CO)C(O)C(O)C3OC3OC(C)C(O)C(O)C3O)C2NC(C)=O)(C(=O)O)OC1C(O)C(O)CO (centres unmarked) [fucosyl-GM1, fucosyl-GM1 ganglioside oligosaccharide (Fuc-GM1; Fuca1-2Galb1-3GalNAcb1-4(Neu5Aca2-3)Galb1-4Glc)]	1.67	2.17	
